Paper PMC11381611 (Heliyon, 2024)
Where a name gives a salt, the structure may show the parent alone.

How the values were obtained:
[1] = assay type: in vivo; conditions: rat, plasma, po, 10.39 g/kg/day
Adr-induced arrhythmias = experiment: Adr-induced arrhythmia in rats, electrocardiography; assay type: in vivo, rat; conditions: prophylactic administration, rats with Adr-induced arrhythmia; Fig. 5
In short: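 Rats (8 per group) got test compound intragastrically once daily for 14 days (5.19, 10.39 or 20.77 g/kg/d), metoprolol tartrate […], or saline 5 mL/kg/d. 30 min after the last dose, rats were anaesthetised i.p. with 0.6 % nembutal (30 mg/kg) and lead II ECG recorded at 50 mm/s. Adrenaline was given by tail vein as cumulative boluses (8, 16, 32, 64, 128) at 10-min intervals or until death. Read-outs were QRS duration and QTc = QT/√RR, as mean ± s.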

Compound	AUC(0-inf) [1] [µg·h/mL]	AUC(0-t) [1] [µg·h/mL]	Cmax [1] [µg/mL]	MRT inf [1] [h]	MRT last [1] [h]	half-life [1] [h]	QRS interval (Adr-induced arrhythmias)	QTc interval (Adr-induced arrhythmias)
O=c1c(-c2ccc(O)cc2)coc2c([C@@H]3O[C@H](CO)[C@@H](O)[C@H](O)[C@H]3O)c(O)ccc12 [puerarin]	0.615 ± 0.0874	0.603 ± 0.0694	0.145 ± 0.017	4.76 ± 1.55	4.19 ± 0.83	7.06 ± 4.39		
COc1ccc(-c2cc(=O)c3c(OC)c(OC)c(OC)c(OC)c3o2)cc1OC [nobiletin]	9.921 ± 0.0876	9.892 ± 0.0407	2.869 ± 0.0226	3.28 ± 0.19	3.24 ± 0.11	6.32 ± 0.89		
COc1ccc2cc3[n+](cc2c1OC)CCc1cc2c(cc1-3)OCO2 [berberine]	0.162 ± 0.0128	0.0911 ± 0.0529	0.0309 ± 0.0286	14.7 ± 7.88	4.26 ± 0.61	11.9 ± 5		
C[n+]1cccc(C(=O)[O-])c1 [trigonelline]	3.89 ± 0.0604	3.86 ± 0.0464	1.17 ± 0.0398	4.53 ± 0.33	4.18 ± 0.19	2.58 ± 0.24		
COCCc1ccc(OCC(O)CNC(C)C)cc1 (centres unmarked) [Meto, metoprolol tartrate]							no significant effect	shortened
COc1cc2c(cc1OC)[C@@H]1Cc3ccc(OC)c(OC)c3CN1CC2 [tetrahydropalmatine]	0.881 ± 0.0472	0.849 ± 0.0543	0.421 ± 0.0977	3.66 ± 0.54	2.91 ± 0.54	3.26 ± 1.13		
O=C(O)/C=C/c1ccccc1 [cinnamic acid]	7.693 ± 0.0684	2.01 ± 0.0733	0.8 ± 0.142	2.48 ± 2.81	2.64 ± 1.31	4.78 ± 1.67		
O=C1C[C@@H](c2ccc(O[C@@H]3O[C@H](CO)[C@@H](O)[C@H](O)[C@H]3O)cc2)Oc2cc(O)ccc21 [liquiritin]	0.747 ± 0.0836	0.708 ± 0.0492	0.142 ± 0.00869	10.7 ± 5.65	6.75 ± 0.84	7.14 ± 2.06		
